Results collected from several papers.
Each line is one published result; the experiments were not run side by side.
JAK2: Tyrosine-protein kinase JAK2 (JAK2, Homo sapiens, UniProt O60674)

SMILES	target	test	conditions	endpoint	result
CC(=O)Nc1cc(Oc2ccc3c(c2)CCN3C(=O)Nc2ccc(CN3CCN(C)CC3)c(C(F)(F)F)c2)ncn1	JAK2	enzyme activity, inhibitor, ELISA		Ki	22000 nM
COc1ccc(-c2nsc(NC(=O)[C@@H]3C[C@H]3C)c2C)cc1	Metabotropic glutamate receptor 2 (GRM2, Homo sapiens, UniProt Q14416)	calcium signal, agonist		EC50	> 25000 nM
CC(C)C[C@H](NC(=O)[C@H](Cc1ccccc1)NC(=O)[C@H](Cc1ccc(O)cc1)NC(=O)CNC(=O)[C@H](CCCNC(=N)N)NC(=O)[C@H](CO)NC(=O)[C@H](CCC(N)=O)NC(=O)[C@H](CO)NC(=O)[C@H](C)NC(=O)[C@H](Cc1ccccc1)NC(=O)[C@@H]1CCCN1C(=O)[C@H](CO)NC(=O)[C@H](CCC(N)=O)NC(=O)[C@H](Cc1ccccc1)NC(=O)[C@H](CCC(=O)O)NC(=O)[C@H](CCC(=O)O)NC(=O)[C@H](CC(=O)O)NC(=O)[C@@H](NC(=O)[C@H](CCCNC(=N)N)NC(=O)[C@@H](N)Cc1ccccc1)C(C)C)C(=O)N[C@@H](Cc1ccccc1)C(=O)N[C@@H](CCCNC(=N)N)C(=O)N1CCC[C@H]1C(=O)N[C@@H](CCCNC(=N)N)C(=O)N[C@@H](CC(N)=O)C(N)=O	Neuromedin-U receptor 1 (NMUR1, Homo sapiens, UniProt Q9HB89)	inositol phosphate, agonist, TR-FRET		EC50	0.12 nM
CC(=O)CC(c1ccccc1)c1c(O)c2ccccc2oc1=O (stereo not drawn)	Vitamin K epoxide reductase complex subunit 1-like protein 1 (Homo sapiens, UniProt Q8N0U8)	enzyme activity, inhibitor, fluorescence		Ki	95 nM
Cc1cc2nc3c(=O)[nH]c(=O)nc-3n(C[C@H](O)[C@H](O)[C@H](O)COP(=O)(O)OP(=O)(O)OC[C@H]3O[C@@H](n4cnc5c(N)ncnc54)[C@H](O)[C@@H]3O)c2cc1C	RNA-binding protein Musashi homolog 2 (MSI2, Homo sapiens, UniProt Q96DH6)	binding	lysate	Kd	59 nM
CC1(C)[C@@H](O)CC[C@]2(C)[C@H]3C(=O)C=C4[C@@H]5C[C@@](C)(C(=O)O)CC[C@]5(C)CC[C@@]4(C)[C@]3(C)CC[C@@H]12	Peroxiredoxin-2 (PRDX2, Homo sapiens, UniProt P32119)	binding, SPR		Kd	30000 nM
CCOc1cc(-c2nncn2C)ccc1Nc1ncc2cc(C)nc(NCC(C)(C)C)c2n1	Mitogen-activated protein kinase 9 (MAPK9, Homo sapiens, UniProt P45984)	binding, competition with immobilised ligand		Kd	74 nM
c1cncc(-c2cccc(Nc3nccc(NC4CCCCC4)n3)c2)c1	Tyrosine-protein kinase JAK2, JH1 (JAK2, Homo sapiens, UniProt O60674)	binding, competition with immobilised ligand		Kd	260 nM
COc1ccc2c(Oc3ccc4c(C(=O)Nc5ccccc5N)cccc4c3)ccnc2c1	JAK2	enzyme activity, inhibitor		IC50	> 500 nM
Cc1ncsc1-c1ccc([C@H](C)NC(=O)[C@@H]2C[C@@H](O)CN2C(=O)[C@@H](NC(=O)CCCCCC(=O)N2CCC3(CC2)CCN(c2cncc(Nc4ncc(Cl)c(-c5cccc(-c6ccccc6)c5)n4)c2)C3=O)C(C)(C)C)cc1	Phosphatidylinositol 5-phosphate 4-kinase type-2 gamma (PIP4K2C, Homo sapiens, UniProt Q8TBX8)	protein level, degrader, western blot		DC50	24 nM
Cc1cnc(-c2ccc(-c3ccc(NC(=O)Nc4c(F)cc(F)cc4F)cc3F)c3c2C(=O)NC3)[nH]1	Proto-oncogene tyrosine-protein kinase receptor Ret (RET, Homo sapiens, UniProt P07949)	binding, competition with immobilised ligand		Kd	9.4 nM
ON=Cc1ccc(-c2ccc(O)c(F)c2)c(Cl)c1O	Estrogen receptor beta (ESR2, Homo sapiens, UniProt Q92731)	reporter gene, agonist, luciferase		EC50	72 nM
